# Results of several laboratories.
# Compare with care: the assays were run in different laboratories.
# Target: Tyrosine-protein kinase HCK (HCK, Homo sapiens, UniProt P08631)
Compound,observed,method,concentration,remaining binding [%]
c1cncc(-c2cccc(Nc3nccc(NC4CCCCC4)n3)c2)c1,binding,competition with immobilised ligand,10 µM,3.1
Cc1cnn2ncc(-c3ccnc(N(C)C)n3)c2c1,binding,,1 µM,100
C=CC(=O)N1CCC(C(=O)NCC(=O)N2CCN(c3nc(-c4cnc(N)nc4C(F)F)nc(N4CCOCC4)n3)CC2)CC1,binding,competition with immobilised ligand,1 µM,86
COCCOc1nc(-c2ccc(Cl)nc2)nc2c1CN(C(=O)c1ncn3ccccc13)CC2,cell-free assay,competition with immobilised ligand,0.1 µM,100
COc1ncc2cc3ccccc3nc2c1C#N,cell-free assay,competition with immobilised ligand,5 µM,100
CC1CCCN1c1nccc(-c2cnn3ncccc23)n1 (stereo not drawn),binding,,1 µM,100
O=C(c1ccc(Nc2ncc(Cl)c(-c3cc4ccccc4s3)n2)cc1)N1CCC(N2CCCC2)CC1,binding,competition with immobilised ligand,1 µM,100
CN(C)c1nccc(-c2cnn3ncccc23)n1,binding,,1 µM,100
CS(=O)(=O)c1cc(C2(NC(=O)c3cncc4c3cnn4-c3ccc(F)cc3)CC2)ccn1,cell-free assay,competition with immobilised ligand,1 µM,100
COc1cnc(Nc2cccc(S(N)(=O)=O)c2)nc1N1CCN(c2ccccc2)CC1,binding,competition with immobilised ligand,1 µM,100
N[C@H]1CCN(c2nccc(-c3cnn4ncccc34)n2)C1,binding,,1 µM,98
CN1CCN(c2cnc3c(C4CCN(C(=O)c5ccc(OC(F)(F)F)cc5N)CC4)ncnc3c2)CC1,cell-free assay,competition with immobilised ligand,1 µM,95
CCN1CCN(Cc2ccc(C(=O)Nc3ccc(C)c(Oc4ccc5c(c4)CC(=O)N5)c3)cc2C(F)(F)F)CC1,binding,competition with immobilised ligand,1 µM,80
CO[C@@H](C)c1c(Nc2ccc([C@H](N(C)C(=O)C3CCS(=O)(=O)CC3)C(F)(F)F)cc2)cnc2cc(Cl)nn12,cell-free assay,competition with immobilised ligand,1 µM,100
C[C@H]1CCN(c2nccc(-c3cnn4ncccc34)n2)C1,binding,,1 µM,95
O=C1NC(c2ccccn2)Sc2ccccc21 (stereo not drawn),cell-free assay,competition with immobilised ligand,1 µM,90
O=C(NCCCN1CCOCC1)c1ccc(Nc2nccc(-c3cc4ccccc4s3)n2)cc1,binding,competition with immobilised ligand,1 µM,95
Cc1nc(C2CCN(C(=O)c3ccc(OC(F)(F)F)cc3N)CC2)c2ncc(N3CCN(C)CC3)cc2n1,cell-free assay,competition with immobilised ligand,1 µM,95
O=C(NCC1CCOCC1)c1n[nH]cc1NC(=O)c1c(F)cccc1F,binding,competition with immobilised ligand,1 µM,100
c1cnn2ncc(-c3ccnc(N4CCC45COC5)n3)c2c1,binding,,1 µM,90
O=C(NCCCN1CCOCC1)c1ccc(Nc2ncc(Cl)c(-c3ccc(Cl)s3)n2)cc1,binding,competition with immobilised ligand,1 µM,100
